# Measured values from publication PMC3080100 (Chemical biology & drug design, 2011).
# * marks the point of attachment. FITC = O=C1OC2(c3ccc(O)cc3Oc3cc(O)ccc32)c2ccc(NC(=S)*)cc21
# Tests used:
# Assay type in all cases: cell-based, mouse
# claudin-4 = assay: Claudin-4 localization by immunofluorescence; conditions: EpH4 cells; for claudin-4 localization: 16 hours; for claudin-4 localization, time course: 400 μM, 16 hours at 4°C
# EpH4 cells [1] = assay: Apoptosis scored as caspase-3 positive cells; conditions: mean ± SEM; for percentage of cells containing caspase-3 (apoptosis): 2 mM peptide; for percent apoptosis (caspase-3 positive cells): 200 μM peptide, 16 hours at 37°C
# Method in brief: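 EpH4 monolayers were exposed for 16 h to test compound over a dose range and fixed in 2% PFA (15 min RT). Then 0.5% Triton X-100 for 5 min and 2% BSA for 1 h. Primary: rabbit anti-cleaved caspase-3 (1:100), ± rat anti-ZO-1 (1:50), 1 h. Secondary: Cy3/FITC (1:150), 45 min. Percent positive cells scored; mean ± SEM, n=3-6 wells; unpaired t-test versus untreated.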
# claudin-3 = assay: Claudin-3 localization by immunofluorescence; conditions: EpH4 cells, 16 hours, co-stained with ZO-1
# Method in brief: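 EpH4 monolayers were exposed to peptide for 16 h, then fixed in 2% paraformaldehyde for 15 min at room temperature. Permeabilised with 0.5% Triton X-100 and blocked 1 h in 2% BSA. Stained 1 h with rabbit anti-claudin-3 (1:200) and rat anti-ZO-1 (1:50), then 45 min with fluorophore-conjugated donkey secondaries (1:150). Nuclei counterstained with DAPI; confocal z-stacks imaged.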
# EpH4 cells [2] = assay: Live-cell binding/localization of FITC-labeled peptide at 4°C, EpH4; conditions: 400 μM, 1 hour at 4°C; for localization/binding of FITC-peptide at the plasma membrane: live imaging; for fluorescence intensity of FITC: washed in ice cold PBS, background subtracted, mean ± SEM, n=3 separate cultures, p=0.007
# Method in brief: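 EpH4 cells were incubated 1 h at 4°C with 400 μM FITC-labelled test compound. Washed in ice-cold PBS and imaged live, without fixation. FITC intensity was measured after background subtraction. Mean ± SEM, n=3 separate cultures.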
# 3T3L1 cells [3] = assay: Active caspase-3 and -7, live-cell fluorescent indicator, 3T3L1 fibroblasts; conditions: 3T3L1 fibroblast cells, 400 μM, 1 hour at 4°C then up to 4 hours at 37°C
# Method in brief: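 Live imaging of EpH4 or 3T3L1 cells (3T3L1 in DMEM/F12 with 10% bovine calf serum, split 1:8 every 2-3 days). Cells received 400 μM FITC-labelled test compound for 1 h at 4°C. Active caspase-3/7 indicator was then applied for 1 h at 4°C (time 0), or after 30 min, 2 h or 4 h at 37°C. PBS wash, then fluorescence imaging.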
# caspase-8 [4] = assay: Active caspase-8 by antibody, time course after warming from 4°C to 37°C; conditions: EpH4 cells, 400 μM, 16 hours at 4°C, then 4 hr at 37°C
# Method in brief: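 EpH4 cells grown 4–5 days on glass chamber slides to form tight junctions, in DMEM with 5% FBS and 10 mM Hepes. Exposed to 400 μM FITC-labelled D-form test peptide for 16 h at 4°C (final DMSO <0.5%). Then fixed (time 0) or moved to 37°C for 30 min, 2 h or 4 h. Fixed in 2% paraformaldehyde, permeabilised, BSA-blocked, immunostained for claudin-4 and active caspase-8, then imaged.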
# 3T3L1 cells [5] = assay: Live-cell binding/localization of FITC-labeled peptide at 4°C, 3T3L1; conditions: 3T3L1 fibroblast cells, 400 μM, 1 hour at 4°C, live imaging
# Method in brief: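 3T3L1 fibroblasts grown in DMEM/F12 with 10% bovine calf serum and plated on glass chamber slides. Given 400 μM FITC-linked D-form test peptide for 1 h at 4°C. Then either 1 h with live caspase-3/7 FLICA indicator at 4°C (time 0), or 30 min, 2 h or 4 h at 37°C before 1 h with indicator. Washed in cold PBS and imaged live without fixation.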
# caspase-3 = assay: Active caspase-3; conditions: EpH4 cells
# Method in brief: (§1)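 EpH4 cells were grown 4-5 days on 8-well chamber slides to form tight junctions, then exposed to test compound or control peptide for 8, 16 or 24 h (DMSO <0.5% final). For the last 1 h, growth medium held 1X FLICA probe (sulforhodamine-DEVD-fmk for caspase-3/7; carboxyfluorescein-LETD-fmk for caspase-8). Optional 1 μM Hoechst 33342, 5 min 37°C; HBSS wash; 2% PFA, 15 min RT. Mean ± SEM, n=3-6.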
# caspase-8 [6] = assay: Active caspase-8, live-cell fluorescent indicator; conditions: EpH4 cells, 16 hours of peptide, indicator added during the last hour
# Method in brief: as §1
# EpH4 cells [7] = assay: TUNEL staining
# Method in brief: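 EpH4 cells on chamber slides were exposed to 350 μM test compound or control peptide for 8, 16 or 24 h. Fixed in 2% PFA and permeabilised in 1% sodium citrate with 0.1% Triton X-100. TUNEL staining used a TMR-red in situ cell death kit per manufacturer. Mean ± SEM, n=3-6.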
substance,measurement,setting,value
LYQY [reference compound],claudin-4 localization,"claudin-4; 350 μM peptide, anti-claudin-4",no effect
Ac-C-DFYNP-C-OH (disulfide) [peptide 2],percentage of cells containing caspase-3 (apoptosis),"EpH4 cells [1]; 16 hours, n=3-6",9.22 ± 0.65%
Ac-C-DFYNP-C-amide (disulfide) [disulfide-bridged D-peptide],percent apoptosis (caspase-3 positive cells),EpH4 cells [1]; n=3-6,16.46 ± 0.51%
same,percentage of cells containing caspase-3 (apoptosis),"EpH4 cells [1]; 16 hours, n=3-6, listed as D-peptide",100%
Ac-DGYNP-amide [D(G)YNP],percent apoptosis (caspase-3 positive cells),EpH4 cells [1]; n=3-6,1.46±0.53%
same,percentage of cells containing caspase-3 (apoptosis),"EpH4 cells [1]; 16 hours, n=3-6",1.34±0.21%
same,claudin-3 localization,claudin-3; 400 μM peptide,remained restricted to the tight junctions
same,claudin-4 localization,"claudin-4; 400 μM peptide, anti-claudin-4",not affected
Ac-DFYNP-amide [linear D-peptide],percent apoptosis (caspase-3 positive cells),EpH4 cells [1]; n=3-6,12.27±0.72%
same,claudin-3 localization,claudin-3; linear D-peptide,mis-localization away from tight junctions
same,claudin-4 localization,"claudin-4; linear D-peptide, co-stained with ZO-1",mis-localized
{FITC}-DGYNP-NH2 [FITC-D(G)YNP],localization/binding of FITC-peptide at the plasma membrane,EpH4 cells [2],binds poorly
same,fluorescence intensity of FITC,EpH4 cells [2],18.38±9.26
{FITC}-DFYNP-NH2,"caspase-3 and/or -7 activation, live cells",3T3L1 cells [3],no caspase activation
same,"caspase-8 activation, time course",caspase-8 [4],significant caspase-8 activation
same,percent apoptosis (caspase-3 activation),"EpH4 cells [1]; 800 μM peptide, 16 hours, n=3-6",10.58±0.83%
same,localization/binding of FITC-peptide at the plasma membrane,EpH4 cells [2],localizes to the plasma membrane at the sites of cell junctions
same,fluorescence intensity of FITC,EpH4 cells [2],82.71±5.80
same,localization/binding of FITC-peptide at the plasma membrane,3T3L1 cells [5],"does not, however, appear to bind to the plasma membranes"
same,"caspase-3 and/or -7 activation, live cells","caspase-3; 400 μM, 1 hour at 4°C then 4 hours at 37°C",significantly increased
same,"claudin-4 localization, time course",claudin-4; then 30 min at 37°C,significant amount of claudin-4 mis-localization
same,"claudin-4 localization, time course",claudin-4; then 4 hr at 37°C,significant claudin-4 mis-localization
same,claudin-4 localization,claudin-4; 800 μM peptide,mis-localization of claudin-4 away from tight junctions
NH2-C-DFYNP-C-OH (disulfide) [peptide 1],cells with activated caspase-8 compared to control,caspase-8 [6],significant number of cells
same,percentage of cells containing caspase-3 (apoptosis),"EpH4 cells [1]; 16 hours, n=3-6",7.17 ± 1.24%
same,cells with activated caspase-3 compared to control,"caspase-3; 16 hours of peptide, indicator added during the last hour",significant number of cells
same,TUNEL staining compared to control peptide treated cells,"EpH4 cells [7]; 350 μM, 8, 16 or 24 hours",significantly increased
same,time of peak TUNEL staining,"EpH4 cells [7]; 350 μM, tested at 8, 16 or 24 hours",~16 h
same,claudin-4 localization,"claudin-4; 400 μM peptide, anti-claudin-4",mis-localization
Ac-C-DFYNP-C-amide (disulfide) [peptide 3],percentage of cells containing caspase-3 (apoptosis),"EpH4 cells [1]; 16 hours, n=3-6",7.96 ± 0.75%
same,percentage of cells containing caspase-3 (apoptosis),"EpH4 cells [1]; 16 hours, n=3-6, listed as L-peptide",about 7%
